In the first assay the test system is COLO 205. Put plainly: Cytotoxicity against human COLO205 cells after 48 hrs by MTT assay. The class given is functional, cell-based. The settings on record: COLO 205, 48 h. In outline:
(§1)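 Cells were treated with a range of concentrations for 48 h. Viability was read by MTT: formazan was dissolved in DMSO and absorbance read at 570 nm. Untreated or 0.1% DMSO cells served as control. Data are mean from three independent experiments. HL-60, H460 and COLO 205 were kept in RPMI-1640 with 10% FBS and penicillin/streptomycin.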
A general note: Formazan colour is commonly taken as a measure of viable cells.
As usually defined, the IC50 is the midpoint of a concentration-inhibition curve. Turning to `OCc1cc2c(o1)c1ccccc1n2Cc1ccccc1`, the IC50 came out at 30.6 µM.

`OCc1cc2c(o1)c1ccccc1n2Cc1ccc(CO)[se]1` yielded a 50% inhibitory concentration (IC50) greater than 50 µM.

Take `COC(=O)c1ccc(Cn2c3ccccc3c3oc(C(=O)OC)cc32)o1`: the IC50 is greater than 50 µM.

Consider `CCn1c2ccccc2c2oc(CO)cc21`, for which the IC50 is greater than 50 µM.

On to `COC(=O)c1cc2c(o1)c1ccccc1n2Cc1ccc(Cl)cc1`, for which the IC50 is greater than 50 µM.

In the case of `Cn1c2ccccc2c2oc(C(=O)O)cc21`, the 50% inhibitory concentration (IC50) was greater than 50 µM.

`COC(=O)c1cc2c(o1)c1ccccc1n2Cc1ccc(C(=O)OC)s1` came in with an IC50 greater than 50 µM.

For a further assay, the system named is Detroit 551. Description: Cytotoxicity against human Detroit 551 cells after 48 hrs by MTT assay. The class given is cell-based. The settings on record: Detroit 551, 48 h.
The compound `OCc1cc2c(o1)c1ccccc1n2Cc1ccccc1` gave a half-inhibitory concentration (IC50) greater than 50 µM.

As to `OCc1cc2c(o1)c1ccccc1n2Cc1ccc(CO)[se]1`, the IC50 is greater than 50 µM.

As for `COC(=O)c1ccc(Cn2c3ccccc3c3oc(C(=O)OC)cc32)o1`, the IC50 was greater than 50 µM.

`CCn1c2ccccc2c2oc(CO)cc21` yielded an IC50 greater than 50 µM.

`COC(=O)c1cc2c(o1)c1ccccc1n2Cc1ccc(Cl)cc1` gave an IC50 greater than 50 µM.

In turn, `Cn1c2ccccc2c2oc(C(=O)O)cc21` returned an IC50 greater than 50 µM.

In the case of `COC(=O)c1cc2c(o1)c1ccccc1n2Cc1ccc(C(=O)OC)s1`, the IC50 was greater than 50 µM.

System in a further assay: not listed separately
Description: Cytotoxicity against human Hep3B cells after 48 hrs by MTT assay. The class given is functional, cell-based, Hep 3B2.
Conditions: not given
As to `OCc1cc2c(o1)c1ccccc1n2Cc1ccccc1`, the midpoint of inhibition, the IC50, lay at 50 µM.

Compound `OCc1cc2c(o1)c1ccccc1n2Cc1ccc(CO)[se]1` registered a concentration for half-maximal inhibition (IC50) greater than 50 µM.

Turning to `COC(=O)c1ccc(Cn2c3ccccc3c3oc(C(=O)OC)cc32)o1`, the IC50 was greater than 50 µM.

Take `CCn1c2ccccc2c2oc(CO)cc21`: the IC50 was greater than 50 µM.

`COC(=O)c1cc2c(o1)c1ccccc1n2Cc1ccc(Cl)cc1` had an IC50 greater than 50 µM.

The compound `Cn1c2ccccc2c2oc(C(=O)O)cc21` came in with an IC50 greater than 50 µM.

Turning to `COC(=O)c1cc2c(o1)c1ccccc1n2Cc1ccc(C(=O)OC)s1`, the concentration for half-maximal inhibition (IC50) is greater than 50 µM.

In the next assay the test system is HL-60. Description: Cytotoxicity against human HL60 cells after 48 hrs by MTT assay. The settings on record: HL-60, 48 h. The class given is functional, cell-based. In outline:
as §1
On to `OCc1cc2c(o1)c1ccccc1n2Cc1ccccc1`, for which the IC50 was greater than 50 µM.

In turn, `OCc1cc2c(o1)c1ccccc1n2Cc1ccc(CO)[se]1` displayed an IC50 greater than 50 µM.

The compound `COC(=O)c1ccc(Cn2c3ccccc3c3oc(C(=O)OC)cc32)o1` gave an IC50 of 50 µM.

For the compound `CCn1c2ccccc2c2oc(CO)cc21`, the IC50 was greater than 50 µM.

`COC(=O)c1cc2c(o1)c1ccccc1n2Cc1ccc(Cl)cc1` returned an IC50 greater than 50 µM.

In turn, `Cn1c2ccccc2c2oc(C(=O)O)cc21` returned a 50% inhibitory concentration (IC50) greater than 50 µM.

As to `COC(=O)c1cc2c(o1)c1ccccc1n2Cc1ccc(C(=O)OC)s1`, the IC50 was greater than 50 µM.

System in another assay: not listed separately
Put plainly: Cytotoxicity against human H460 cells after 48 hrs by MTT assay. Format: functional, cell-based. The settings on record: NCI-H460, 48 h. An outline of the steps:
as §1
With `OCc1cc2c(o1)c1ccccc1n2Cc1ccccc1`, the half-maximal inhibitory concentration (IC50) is greater than 50 µM.

`OCc1cc2c(o1)c1ccccc1n2Cc1ccc(CO)[se]1` gave an IC50 greater than 50 µM.

`COC(=O)c1ccc(Cn2c3ccccc3c3oc(C(=O)OC)cc32)o1` came in with an IC50 greater than 50 µM.

In the case of `CCn1c2ccccc2c2oc(CO)cc21`, the concentration for half-maximal inhibition (IC50) was 50 µM.

In turn, `COC(=O)c1cc2c(o1)c1ccccc1n2Cc1ccc(Cl)cc1` displayed a half-inhibitory concentration (IC50) greater than 50 µM.

Regarding `Cn1c2ccccc2c2oc(C(=O)O)cc21`, the IC50 was greater than 50 µM.

On to `COC(=O)c1cc2c(o1)c1ccccc1n2Cc1ccc(C(=O)OC)s1`, for which the half-inhibitory concentration (IC50) was greater than 50 µM.

A further assay has as its system A498. Put plainly: Ratio of YC-1 IC50 to compound IC50 for human A498 cells after 48 hrs by MTT assay.
Conditions: not given
The class given is functional.
`OCc1cc2c(o1)c1ccccc1n2Cc1ccccc1`: the “Ratio IC50” value was 1.5.

Take `OCc1cc2c(o1)c1ccccc1n2Cc1ccc(CO)[se]1`: the “Ratio IC50” value is on record as 1.5.

In the next assay the test system is A498. Put plainly: Cytotoxicity against human A498 cells after 48 hrs by MTT assay. The class given is functional, cell-based. The settings on record: A498, 48 h.
`OCc1cc2c(o1)c1ccccc1n2Cc1ccccc1` displayed an IC50 of 0.24 µM. This lies in the sub-micromolar range.

`OCc1cc2c(o1)c1ccccc1n2Cc1ccc(CO)[se]1` registered an IC50 of 0.23 µM.

Consider `COC(=O)c1ccc(Cn2c3ccccc3c3oc(C(=O)OC)cc32)o1`, for which the IC50 was greater than 50 µM.

As to `CCn1c2ccccc2c2oc(CO)cc21`, it took 3.7 µM to reach half-maximal inhibition (IC50).

`COC(=O)c1cc2c(o1)c1ccccc1n2Cc1ccc(Cl)cc1` had an IC50 greater than 50 µM.

With `Cn1c2ccccc2c2oc(C(=O)O)cc21`, the half-maximal inhibitory concentration (IC50) is greater than 50 µM.

In turn, `COC(=O)c1cc2c(o1)c1ccccc1n2Cc1ccc(C(=O)OC)s1` showed an IC50 greater than 50 µM.

These data come from ChEMBL document CHEMBL2412970, “Synthesis and anticancer activity of 2,4-disubstituted furo[3,2-b]indole derivatives” (Eur J Med Chem, 2013).
